Data taken from PMC8361981 (Chemistry (Weinheim an Der Bergstrasse, Germany), 2021).

What was measured:
[1] = Cell viability of compound-treated, uninfected RD cells; type: cell-based; conditions: human, uninfected rhabdomyosarcoma (RD) cells
In short: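 Compound-treated, uninfected RD cells run in a setup parallel to the EV71 BrCr cytopathic-effect reduction assay in RD cells. CC50 is the concentration giving a 50 % reduction in cell viability. Selectivity index is CC50/EC50.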

[2] = tested on: EV71 BrCr laboratory-adapted strain; test: Anti-EV71 assay, BrCr laboratory-adapted strain in RD cells; type: cell-based, Enterovirus A71
In short: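 Enterovirus A71 BrCr (laboratory-adapted) was grown in rhabdomyosarcoma (RD) cells with test compound. EC50 is the concentration reducing virus-induced cytopathic effect by 50%. CC50 is the 50% loss of viability in compound-treated, uninfected RD cells run in a similar setup. SI = CC50/EC50.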

HIV-2 (ROD) = test: Anti-HIV-2; type: cell-based; conditions: Human immunodeficiency virus 2, CD4+ T cell, read-out: EC50 HIV-2/ROD
[3] = molecular target: recombinant HIV-1 IIIB gp120 (Human immunodeficiency virus type 1 group M subtype B, UniProt P04578); test: Surface plasmon resonance; type: binding
In short: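 Recombinant HIV-1 IIIB gp120, produced in Chinese hamster ovary cells, was immobilised as a monomer on a sensor chip. Test compound was passed over at 0.1–6.25 μM in two-fold dilution steps. Real-time binding responses were fitted to a 1:1 Langmuir model to obtain affinity and kinetic constants.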

HIV-1 (NL4.3) = test: Anti-HIV-1; type: cell-based; conditions: for EC50: Human immunodeficiency virus 1, CD4+ T cell, read-out: EC50 HIV-1/NL4.3
[4] = Cytotoxicity in MT-4 cells; type: cell-based; conditions: human
In short: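 Cytostatic read-out alongside the HIV cytopathicity assay. CC50 is the concentration that inhibits CD4 T cell proliferation by 50 %. Selectivity index is CC50/EC50.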

CCOC(=O)c1ccc(OCCC2CCN(c3ccc(C)nn3)CC2)cc1 [Pirodavir]
CC50 at 3 days [1]: > 100 µM
SI selectivity index (CC50/EC50) ([2]; EV71 BrCr in RD cells, Table 3): >333
EC50 ([2]; Enterovirus A, EV71, RD, read-out: EC50 EV71 BrCr): 0.3 ± 0.1 µM

CN[C@@H]1[C@H](O[C@@H]2OC[C@@H](O)[C@H](O)[C@H]2O)[C@@H](O)[C@H](O[C@H]2c3cc(C)c(C(=O)N[C@H](C)C(=O)O)c(O)c3-c3c(cc4c(c3O)C(=O)c3cc(OC)cc(O)c3C4=O)[C@@H]2O)O[C@@H]1C [Pradimicin A (PRM‐A), Pradimicin A]
EC50 (HIV-2 (ROD)): 5.9 ± 3.7 µM
Kd [3]: 6.52 ± 0.11 µM
kd ([3]; SPR, 1:1 Langmuir model, four replicates, 25 °C): 12.64±2.92 (10^−3)(1/s)
binding to gp120 (in words) ([3]; SPR, concentration-dependent): binds to gp120
kon ([3]; read-out: ka): 1930 ± 420 M⁻¹ s⁻¹
EC50 (HIV-1 (NL4.3)): 3.3 ± 1.2 µM
SI selectivity index (CC50/EC50) (HIV-1 (NL4.3); anti-HIV, Table 1): > 30.3
CC50 at 5 days [4]: > 100 µM

C[C@H](Cn1cnc2c(N)ncnc21)OCP(=O)(O)O [Tenofovir (PMPA), Tenofovir]
EC50 (HIV-2 (ROD)): 1 µM
EC50 (HIV-1 (NL4.3)): 4.74 µM
CC50 at 5 days [4]: > 100 µM
